This passage reports ED50, IC50 and Pupil size results from ChEMBL document CHEMBL1123213, “Neuroleptic activity of chiral trans-hexahydro-gamma-carbolines” (J Med Chem, 1986).

By ED50 is commonly meant the dose that gives a 50% effect, or the effect in half of the subjects. The IC50 is the concentration that gives 50% inhibition.

A value given as a limit tells only on which side of the number the result lay.

Assay [1] deals with Rattus norvegicus. Briefly: Antagonistic activity against amphetamine-induced stereotypy in rats; (5 mg/kg administered ip 1 hr after the test compound). The assay is classed as functional. The gist of the method: (§1)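 Rats housed singly in covered compartments, briefly acclimated, then dosed sc in groups of five at doses spaced 0.5 log unit (1, 3.2, 10, 32 mg/kg). d-Amphetamine sulfate 5 mg/kg ip given 1, 5 and 24 h later. Behaviour scored on a six-point scale 1 h after each challenge. ED50 by linear regression or by inspection; no fiducial limits.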

A further assay has as its target Dopamine receptor. Kind of assay: Inhibition of [3H]spiroperidol (0.5 nM) binding to dopamine receptor from rat striatal membrane.
Assay [2] concerns Rattus norvegicus. Briefly: Compound was tested for the antagonistic activity against amphetamine-induced stereotypy in rats; (5 mg/kg administered ip 24 hr after the test compound). The assay is classed as functional. In a few lines: as §1
Assay [3] has as its system Rattus norvegicus. Briefly: Compound was tested for the antagonistic activity against amphetamine-induced stereotypy in rats; (5 mg/kg administered ip 5 hr after the test compound). It is filed as functional. The gist of the method:
as §1

Assay [4] is filed under the species Rattus norvegicus. Briefly: Compound was tested for the antagonistic activity against amphetamine-induced stereotypy in rat. It is filed as functional. In a few lines:
as §1

Assay [5] deals with Rattus norvegicus. Briefly: Compound was tested for the antagonistic activity against amphetamine-induced stereotypy in rats; (5 mg/kg administered ip 24 hr after the test compound). It is filed as functional. The gist of the method: as §1
Assay [6] relates to Rattus norvegicus. Kind of assay: Compound was tested for the antagonistic activity against amphetamine-induced stereotypy in rats; (5 mg/kg administered ip 5 hr after the test compound). The assay is classed as functional. In a few lines:
as §1

For assay [7], the system named is Mus musculus. Kind of assay: Compound was tested for the anticholinergic activity against tetrabenazine-treated mice; activity expressed as the pupil size at the dose of 100 mg/kg sc. It is filed as functional. As to conditions: route subcutaneous. In a few lines:
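Groups of five mice dosed sc with test compound, then 1 h later tetrabenazine 32 mg/kg ip. After 30 min, pupil size measured with a binocular microscope; reticle readings converted to mm. Reported as mean ± SD pupil size (mm). Vehicle-pretreated tetrabenazine control groups of five run alongside.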

Assay [8] has as its system Mus musculus. Kind of assay: Compound was tested for the anticholinergic activity against tetrabenazine-treated mice; activity expressed as the pupil size at the dose of 32 mg/kg sc. The assay is classed as functional. As to conditions: route subcutaneous.
Assay [9] relates to Mus musculus. Kind of assay: Compound was tested for the anticholinergic activity against tetrabenazine-treated mice; activity expressed as the pupil size at the dose of 1 mg/kg sc. As to conditions: route subcutaneous.
[10] abbreviates: Rattus norvegicus, ip, 1 h, read-out: ED50.

Turning to `Fc1ccc(-n2c3c(c4cc(F)ccc42)CNCC3)cc1`, the ED50 in the assay with Rattus norvegicus [1] (setting [10]) is greater than 10 mg/kg. Besides, the 50% inhibitory concentration (IC50) at Dopamine receptor worked out at 350 nM.

On to `O=C1CNC(=O)N1CCCN1CCC2c3cc(F)ccc3N(c3ccc(F)cc3)C2C1` (stereo not drawn), for which the ED50 in the assay on Rattus norvegicus [2] is greater than 0.32 mg/kg; in the assay with Rattus norvegicus [1] (setting [10]), 0.11 mg/kg; in the assay with Rattus norvegicus [3], 0.05 mg/kg. Moreover, the half-maximal inhibitory concentration (IC50) on Dopamine receptor turned out to be 14 nM.

At Dopamine receptor, `CC(=O)NCCCCN1CCc2c(c3cc(F)ccc3n2-c2ccc(F)cc2)C1.Cl` registered an IC50 of 54 nM. The compound also registered a median effective dose (ED50) in the assay listed under Rattus norvegicus [4] greater than 3.2 mg/kg.

Take `Cl.O=C1CNC(=O)N1CCCCCCN1CCC2c3cc(F)ccc3N(c3ccc(F)cc3)C2C1` (stereo not drawn): the ED50 in the assay on Rattus norvegicus [2] was greater than 0.32 mg/kg; in the assay on Rattus norvegicus [1] (setting [10]), 0.18 mg/kg; with Rattus norvegicus [3], 0.033 mg/kg. This compound gave a 50% inhibitory concentration (IC50) at Dopamine receptor of 9.4 nM.

Turning to `CC(=O)NCCCCN1CCC2C(C1)c1cc(F)ccc1N2c1ccc(F)cc1.Cl` (stereo not drawn), the IC50 on Dopamine receptor amounted to 13 nM. In the assay filed under Rattus norvegicus [4], this compound gave an ED50 of 0.006 mg/kg.

With `OC(CCN1CC[C@H]2[C@H](C1)c1cc(F)ccc1N2c1ccc(F)cc1)(c1ccccc1)c1ccccc1`, the ED50 in the assay with Rattus norvegicus [1] (setting [10]) and in the assay on Rattus norvegicus [3] was greater than 10 mg/kg each time. Besides, the IC50 at Dopamine receptor amounted to 220 nM.

For `O[C@H](CCCN1CC[C@@H]2[C@@H](C1)c1cc(F)ccc1N2c1ccc(F)cc1)c1ccc(F)cc1` (stereo in doubt; 2c), the ED50 with Rattus norvegicus [1] turned out to be 0.05 mg/kg; with Rattus norvegicus [5], 0.02 mg/kg; in the assay with Rattus norvegicus [6], 0.02 mg/kg. On Dopamine receptor, this compound showed an IC50 of 22 nM.

Consider `O=C1CNC(=O)N1CCN1CCC2c3cc(F)ccc3N(c3ccc(F)cc3)C2C1` (stereo not drawn), for which the ED50 in the assay with Rattus norvegicus [2] is greater than 32 mg/kg; in the assay on Rattus norvegicus [1] (setting [10]), 0.57 mg/kg; in the assay on Rattus norvegicus [3], 0.57 mg/kg. On Dopamine receptor, this compound came in with a half-inhibitory concentration (IC50) of 26 nM.

For `O[C@H](CCCN1CC[C@H]2[C@H](C1)c1cc(F)ccc1N2c1ccc(F)cc1)c1ccc(F)cc1` (stereo in doubt; 2a), the median effective dose (ED50) in the assay with Rattus norvegicus [1] was determined as 0.21 mg/kg; with Rattus norvegicus [5], 0.02 mg/kg; in the assay with Rattus norvegicus [6], 0.05 mg/kg. On Dopamine receptor, the half-inhibitory concentration (IC50) is given as 25 nM.

In turn, `Cl.O=C(NCCCCCCN1CCc2c(c3cc(F)ccc3n2-c2ccc(F)cc2)C1)c1ccccc1` displayed an IC50 at Dopamine receptor of 8.5 nM. For the same compound, the ED50 in the assay filed under Rattus norvegicus [4] is greater than 10 mg/kg.

For `Cl.O=C1CNC(=O)N1CCCCCCN1CC[C@@H]2c3cc(F)ccc3N(c3ccc(F)cc3)[C@H]2C1`, the ED50 in the assay with Rattus norvegicus [2] came out at 0.07 mg/kg; in the assay on Rattus norvegicus [1] (setting [10]), 0.13 mg/kg; in the assay on Rattus norvegicus [3] it was 0.02 mg/kg. Besides, on Dopamine receptor, the concentration for half-maximal inhibition (IC50) is on record as 14 nM.

Take `CN1CCC2C(C1)c1cc(F)ccc1N2c1ccc(F)cc1.Cl` (stereo not drawn): the 50% inhibitory concentration (IC50) at Dopamine receptor is on record as 7.5 nM. This compound had an ED50 in the assay listed under Rattus norvegicus [4] of 0.3 mg/kg.

`Cl.O[C@H](CCCN1CCC2C(C1)c1cc(F)ccc1N2c1ccc(F)cc1)c1ccc(F)cc1` (stereo partly drawn): the ED50 in the assay with Rattus norvegicus [2] is 0.02 mg/kg; with Rattus norvegicus [1] (setting [10]) it was 0.21 mg/kg; with Rattus norvegicus [3], 0.05 mg/kg. In addition, the IC50 on Dopamine receptor is on record as 25 nM.

For the compound `Cl.Fc1ccc(N(c2ccc(F)cc2)C2CCNCC2)cc1`, the half-maximal inhibitory concentration (IC50) at Dopamine receptor is on record as greater than 1000 nM.

Take `CN1CCN(C2=Nc3cc(Cl)ccc3Nc3ccccc32)CC1` [CLOZAPINE]: the Pupil size in the assay on Mus musculus [7] was found to be 1.13 mm.

On to `O=C(CCCN1CC[C@H]2[C@H](C1)c1cc(F)ccc1N2c1ccc(F)cc1)NC1CCCCC1`, for which the Pupil size with Mus musculus [8] is 0.23 mm. Besides, the results for the median effective dose (ED50) in the assay on Rattus norvegicus [2], in the assay with Rattus norvegicus [1] (setting [10]) and in the assay on Rattus norvegicus [3] were 0.57 mg/kg, 0.45 mg/kg and 0.14 mg/kg, respectively. This compound also had a half-inhibitory concentration (IC50) at Dopamine receptor of 12 nM.

Turning to `O[C@H](CCCN1CC[C@@H]2[C@@H](C1)c1cc(F)ccc1N2c1ccc(F)cc1)c1ccc(F)cc1` (stereo in doubt; 2d), the median effective dose (ED50) in the assay with Rattus norvegicus [1] was greater than 10 mg/kg; with Rattus norvegicus [5] it was greater than 10 mg/kg; in the assay with Rattus norvegicus [6] it was 18.1 mg/kg. This compound also registered a 50% inhibitory concentration (IC50) at Dopamine receptor of 1800 nM.

As for `OC(CCCN1CCc2c(c3cc(F)ccc3n2-c2ccc(F)cc2)C1)c1ccc(F)cc1` (stereo not drawn) [FLUTROLINE], the ED50 with Rattus norvegicus [1] (setting [10]) amounted to 1 mg/kg; in the assay on Rattus norvegicus [5] (Rattus norvegicus, ip, 24 h, read-out: ED50), 2.2 mg/kg; with Rattus norvegicus [6] (Rattus norvegicus, ip, 5 h, read-out: ED50), 0.15 mg/kg. The IC50 on Dopamine receptor worked out at 12 nM.

The compound `CN1[C@@H]2CC[C@H]1C[C@@H](OC(=O)C(CO)c1ccccc1)C2.O=S(=O)(O)O` (stereo partly drawn) [ATROPINE SULFATE] had a Pupil size in the assay with Mus musculus [9] of 1.98 mm.

The compound `Fc1ccc(N2c3ccc(F)cc3[C@@H]3CNCC[C@H]32)cc1` showed an IC50 on Dopamine receptor of 3200 nM.
